Screens (PubChem BioAssay)
Shown are actives, neighbours in structure and some others; about 2.7% of the full set was active somewhere.
CSN deneddyl inh: blocks human CSN-mediated cullin deneddylation; Q92905; Purified CSN, SCF-Nedd8-OG deneddylation, fluorescence polarization; inhibition, % at 12.5 µM; actives 0.38% (n = 360,000);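 active = pattern-corrected inhibition above about 35%, with an unprinted fluorescence ratio check between 0.5 and 1.5, limit read from the data, passing the limit was not always enough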;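 note: 0% = enzyme with substrate and 100% = substrate without enzyme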
Target sequence (Q92905 whole entry, looked up, one chain of several): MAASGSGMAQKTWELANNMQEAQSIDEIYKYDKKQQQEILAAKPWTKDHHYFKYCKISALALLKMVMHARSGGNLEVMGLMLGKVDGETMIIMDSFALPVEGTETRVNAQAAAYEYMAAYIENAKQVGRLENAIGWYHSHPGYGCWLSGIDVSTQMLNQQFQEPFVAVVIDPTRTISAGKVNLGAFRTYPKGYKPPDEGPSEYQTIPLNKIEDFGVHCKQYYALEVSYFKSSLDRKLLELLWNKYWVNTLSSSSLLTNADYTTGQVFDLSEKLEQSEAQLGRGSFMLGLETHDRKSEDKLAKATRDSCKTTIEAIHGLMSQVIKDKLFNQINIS
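test system = HEK293T-derived human Csn5 enzyme | amount = 0.24 nM Csn5 enzyme, final concentration | medium = Tris/NaCl/DTT buffer, pH 7.5 | schedule = 90 min reaction at room temperature | signal = FP | evaluation = inhibition of Csn5 cleavage, % | compound dosing = single dose of 12.5 µM compound with 0.25% DMSO | probe or stimulus = 10 nM SCFSkp2-Nedd8OG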
TPT1 inh: C. albicans TPT1 enzyme inhibition | AID 1962 | recombinant caTPT1, FP RNA substrate dephosphorylation | actives 0.81% (n = 300,000) | inhibition, % at 5 µM;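 active = inhibition above the mean of all tested compounds plus 3 SD, set per screening campaign, cut at about 24% in these data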;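 note: plate controls were DMSO alone for no effect and ferristatin control at 100 nM for full effect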
HNF4A DNA FP: change in binding of human HNF4 alpha to DNA; actives 0.3% (n = 360,000); HNF4a-FITC DNA binding, fluorescence polarization, 1 h; activity change, % at 10 µM; AID 1224865; in the data active = activity change above about 30%, passing the limit was not always enough
PP1 inh: PP1-alpha (human) inhibition in PP5 counter-screen. inhibition, % at 6.7 µM. P62136. AID 2235. actives 0.9% (n = 320,000). purified PP1alpha, OMFP fluorescence;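 active = inhibition above the mean inhibition of all tested compounds plus 3 SD, computed separately for each screening campaign, cut at about 15% in these data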
Target sequence (P62136 whole entry, looked up): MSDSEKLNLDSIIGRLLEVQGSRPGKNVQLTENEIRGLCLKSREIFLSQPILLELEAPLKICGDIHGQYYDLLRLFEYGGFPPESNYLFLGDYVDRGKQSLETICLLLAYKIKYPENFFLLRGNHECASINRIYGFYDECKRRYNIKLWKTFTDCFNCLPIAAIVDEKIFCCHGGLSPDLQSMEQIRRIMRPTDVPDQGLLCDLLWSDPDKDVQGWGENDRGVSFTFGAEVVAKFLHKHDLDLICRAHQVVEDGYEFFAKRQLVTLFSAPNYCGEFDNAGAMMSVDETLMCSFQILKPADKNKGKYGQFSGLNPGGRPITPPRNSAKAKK
NadD inh: blocks S. aureus nicotinate mononucleotide adenylyltransferase; inhibition, % at 20 µM; AID 602399; purified NadD enzyme, colorimetric absorbance read-out; actives 0.78% (n = 360,000); in the data active = inhibition above about 26%
Rpn11 inh: inhibitors of human proteasome Rpn11; O00487; human 26S proteasome, Ub4-pepOG fluorescence polarization; 20S core pre-blocked with epoxomicin; inhibition, % at 20 µM; actives 0.59% (n = 360,000); AID 588493;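 active = inhibition at 20 µM, scaled to each plate's controls, above about 33%, limit read from the data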
NadD conf: confirmation of Staphylococcus aureus NadD inhibitors; shares compounds with NadD inh; purified S. aureus NadD, colorimetric enzyme assay; inhibition, % at 20 µM; actives 13% (n = 2,000); in the data active = inhibition mostly above about 42%, no sharp cut-off; inactive = mostly below about 42%
* = called active by the depositor; · = no result shown.

SMILES | CSN deneddyl inh | TPT1 inh | HNF4A DNA FP | PP1 inh | NadD inh | Rpn11 inh | NadD conf
COc1ccc(/C=N/Nc2nc(-c3cccc(S(=O)(=O)N4CCCC4)c3)cs2)c(OC)c1 | -3 | 3 | 3 | 1 | 37* | 6 | 21
Nc1nc(SCC(=O)N2CCCCC2)[nH]c(=O)c1NC(=O)c1ccccc1F | 3 | 1 | -2 | -3 | -4 | -1 | ·
Cc1cccc(N2CC(C(=O)NCc3ccco3)CC2=O)c1C (centres undefined) | -1 | · | -1 | 0 | -6 | 0 | ·
O=C(N/N=C/c1ccccc1Cl)c1nc2ccc([N+](=O)[O-])cc2c(=O)[nH]1 | 3 | -1 | -2 | 6 | 36* | -17 | 42
N=c1scc(-c2ccccc2)n1/N=C/c1ccco1 | -2 | 19 | 8 | 1 | 38* | 19 | 45
c1ccc(-c2nc(SCc3nc4ccccc4[nH]3)c3oc4ccccc4c3n2)cc1 | -1 | · | -4 | · | 31* | -1 | 41
Oc1ccc(C[C@H]2CNC(=S)N2C[C@H]2CCCN2C[C@H](Cc2ccccc2)N2C[C@H](Cc3ccc(O)cc3)N(CC3CCCCCC3)C2=S)cc1 | -2 | · | -2 | · | 43* | 2 | 14
CN(CC(=O)Nc1ccc(F)cc1)C(=O)c1cc(-c2ccco2)nc2ccccc12 | 53* | 2 | -19 | 4 | 41* | 8 | 26
CCOC(=O)c1cc(-c2ccc(N3C(c4ccsc4)=Cc4ccccc4C3CC(C)=O)cc2)cc([N+](=O)[O-])c1 (centres undefined) | -4 | · | -1 | · | 32* | · | 0
Cc1ccc(Nc2nnc(SCC(=O)Nc3ncc(S(=O)(=O)c4ccc([N+](=O)[O-])cc4)s3)s2)cc1 | -2 | 2 | 2 | 2 | 45* | 3 | 8
FC(F)(F)c1ccc(CN2C[C@@H]3C(c4ccc(C(F)(F)F)cc4)C4(c5cccnc5)CC3(C4)[C@H]2c2ccccc2)cc1 (some centres undefined) | -2 | -2 | -5 | 1 | 38* | -1 | 22
CCOC(=O)C(=NO)C1=CSC2=NNC(C)(C)N12 | 7 | · | 5 | · | -1 | -6 | ·
CCN(CC)C(=O)[C@H]1C[C@H](CC(=O)NCCC2=CCCCC2)C(=O)N2CCc3c([nH]c4cc(CCC(=O)N(C)C)ccc34)[C@]12C | 5 | · | 1 | · | 9 | -3 | ·
COc1cc(C(=O)N2CCN(c3ccccc3)CC2)c2ccccc2n1 | -1 | · | 5 | · | 0 | -3 | ·
Cc1ccc2c3c(c(SCC(=O)Nc4nonc4C)nc2c1)CCCC3 | 4 | -2 | 1 | -3 | -3 | 2 | ·
O=C(NCCN1CCNC1=O)c1ccc2sc([C@@H]3O[C@H](CO)[C@H](O)[C@H](O)[C@H]3O)nc2c1 | 0 | · | -1 | · | -5 | -2 | ·
O=C(Nc1ccc(N2CCCC2)cc1)C(c1ccccc1)c1ccccc1 | 9 | 10 | 6 | 12 | 37* | 8 | -7
CNC(=S)N(C)/N=C1/C(=O)N(Cc2c(Cl)cccc2Cl)c2ccccc21 | 4 | · | -1 | 4 | 10 | -2 | ·
CC(C)C[C@H]1CN=C(Nc2ccccc2)N1CC1CCCCCC1 | 7 | -2 | 4 | 4 | -2 | -22 | ·
COc1ccc(C2=NS(=O)(=O)N(C)C(C(=O)Nc3ccc(F)cc3F)=C2)cc1 | 3 | -1 | -3 | 3 | -3 | 0 | ·
CCc1cc(C(=O)N2CCCC(N3CCN(c4cccc(C(F)(F)F)c4)CC3)C2)n(C)n1 (centres undefined) | -1 | -2 | 1 | -1 | 38* | 4 | -2
Cc1[nH][nH]c(=O)c1C(c1c(C)[nH][nH]c1=O)c1cn(Cc2cccc3ccccc23)c2ccccc12 | -1 | 3 | 11 | 16* | 46* | 18 | 67*
CCCCN(C(C)=O)c1c(CC)nc2ccc(C(=O)NCc3cccs3)cn12 | 6 | · | 1 | · | 3 | -3 | ·
CN(Cc1nc2ccccc2c(=O)[nH]1)C(=O)c1cc(-c2ccc(Br)cc2)nc2ccccc12 | 6 | · | -1 | · | 11 | 2 | ·
Cc1ccc(NC(=O)CN2CCN(C(=O)C3CC3)CC2)c(F)c1 | 1 | · | -7 | · | 3 | -4 | ·
SMILES | CSN deneddyl inh | TPT1 inh | HNF4A DNA FP | PP1 inh | NadD inh | Rpn11 inh | NadD conf
CCCC1Nc2ccc(C(=O)O)cc2C2C=CCC12 (centres undefined) | 15 | -5 | -37 | 2 | 9 | -40 | ·
Cc1ccc(-n2c(SCC(=O)NCC3CCCO3)nc3ccccc3c2=O)cc1 (centres undefined) | -4 | · | 6 | · | 5 | -66 | ·
C#CCOCCOCCOCCNc1nc(N2CCN(C(=O)[C@H]([C@@H](C)CC)n3cc([C@@H](N)CC(C)C)nn3)CC2)nc(N2CCN(C(=O)[C@H](CCCCN)n3cc([C@@H](N)C(C)CC)nn3)CC2)n1 (some centres undefined) | -4 | 1 | 3 | 4 | -3 | -3 | ·
Cc1ccc(S(=O)(=O)N2[C@@H](c3ccc(C(C)(C)C)cc3)C(C(=O)O)=CC[C@H]2c2ccc(C(C)C)cc2)cc1 | 30 | · | -39 | · | 51* | 38 | 33
C(=Nc1ccc(N2CCOCC2)cc1)c1c[nH]c2ccccc12 | 104 | 0 | -1 | -1 | -7 | 2 | ·
COc1ccc(-n2cnnc2SCC(=O)NC2CCCCC2)cc1 | -4 | · | -1 | · | -3 | -2 | ·
COc1ccccc1NS(=O)(=O)c1cc(NC(=O)Nc2ccccc2)ccc1N1CCCCC1 | 0 | 0 | 3 | 1 | 35* | 10 | 24
CC(=O)Oc1ccc(Cn2c(C)c(C(=O)NCc3cccc(C(F)(F)F)c3)sc2=O)cc1 | -1 | · | 5 | · | -9 | 10 | ·
Cc1ccc(-c2ccc(/C=N\NC(=O)c3cc4c(ccc5ccccc54)o3)o2)cc1[N+](=O)[O-] | 1 | -2 | 6 | -2 | 45* | -2 | 10
O=C(N/N=C/c1ccc(-c2ccc(Cl)c(C(=O)O)c2)o1)c1cc2c(ccc3ccccc32)o1 | 26 | 0 | -23 | 8 | 39* | 26 | 52*
C=CCSC1=N/C(=C\c2cc(OCC)c(OC(C)=O)c([N+](=O)[O-])c2)C(=O)S1 | 3 | 0 | -1 | 3 | 33* | -4 | 9
O=C1NC(=O)c2c(Br)c(Br)c(Br)c(Br)c21 | 1 | · | 1 | · | 30* | -12 | 7
COc1ccc(-c2coc3c(C)c4oc(=O)c(CCC(=O)O)c(C)c4cc23)cc1 | 2 | -2 | -1 | 4 | -1 | 1 | ·
Cc1ccc(Oc2nc(CN3CCOCC3)nc3sc4c(c23)CCC(C)C4)cc1 (centres undefined) | -6 | -5 | -2 | -5 | 3 | 5 | ·
COc1cc(/C=C(/C#N)c2nc3ccccc3[nH]2)ccc1OCc1ccc(C(=O)O)o1 | 1 | 11 | 5 | 13 | 16 | 5 | ·
